This is a sample that favours compounds with a hit; in the whole collection about 2.6% have one here.
CFTR F508del cor: CFTR F508del correction in bronchial cells | actives 0.36% (n = 350,000) | activity (quench increase), % at 7.58 µM | AID 720511 | CFBE cells, YFP halide quenching; stimulated with forskolin plus potentiator P3; % fluorescence drop versus neutral controls;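 active = mean added fluorescence quench of at least 8% versus neutral control, with both replicates also reaching 8%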;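 also: cells transiently co-express mutant CFTR-F508del with the halide-sensitive YFP; corrector assay measuring rescue of mutant channel to the surface after 24 h compound exposure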
E-selectin induc: E-selectin induction on HUVECs; actives 0.37% (n = 260,000); activation, % at 7.58 µM; P16581; AID 686992; HUVEC E-selectin immunofluorescence imaging; normalized: neutral wells 0, TNF-alpha wells 100;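 active = mean E-selectin-positive cell signal at least 10% of the positive control, reached in at least 60% of replicates, without over 20% cell loss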
Target sequence (P16581 whole entry, looked up): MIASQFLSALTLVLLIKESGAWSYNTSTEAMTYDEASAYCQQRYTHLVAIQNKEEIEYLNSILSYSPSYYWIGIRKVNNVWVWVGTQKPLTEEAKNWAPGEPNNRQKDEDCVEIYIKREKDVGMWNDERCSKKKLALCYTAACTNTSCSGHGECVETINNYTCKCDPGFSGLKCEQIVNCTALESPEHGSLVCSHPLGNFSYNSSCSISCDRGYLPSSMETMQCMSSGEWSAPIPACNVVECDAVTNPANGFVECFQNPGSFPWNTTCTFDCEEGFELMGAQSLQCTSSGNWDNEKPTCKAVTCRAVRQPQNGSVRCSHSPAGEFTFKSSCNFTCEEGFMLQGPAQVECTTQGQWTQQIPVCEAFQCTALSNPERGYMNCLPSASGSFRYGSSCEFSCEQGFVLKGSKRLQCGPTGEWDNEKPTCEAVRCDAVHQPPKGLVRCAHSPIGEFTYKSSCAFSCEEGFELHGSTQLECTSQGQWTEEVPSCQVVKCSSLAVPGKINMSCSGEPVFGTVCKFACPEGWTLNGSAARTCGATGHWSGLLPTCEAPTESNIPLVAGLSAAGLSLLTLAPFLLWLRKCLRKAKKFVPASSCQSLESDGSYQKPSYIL
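Test system: HUVEC; input: 3,000 HUVEC/well; measured by: immunofluorescence imaging; read-out: % PE-positive cells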
ERAP1 HTS inh: ERAP1 (human) enzyme inhibition; AID 652197; recombinant ERAP1, Leu-AMC fluorescence, 60 min; inhibition, % at 10.7 µM; actives 0.15% (n = 340,000);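 active = mean replicate inhibition of at least 30%, or all replicates individually reaching that 30% level; inactive = mean below 30% and not every replicate reaching it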;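 also: 0% = neutral control wells and 100% = L-leucinethiol positive control wells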
INS-1E GSIS act: primary screen for activators of insulin secretion dependent on glucose, INS-1E cells, GLuc reporter luminescence; activation, % at 16.6 µM; INS-1E GLuc reporter insulin secretion, 2-3 h; actives 0.61% (n = 370,000); AID 743287;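 active = lowest replicate activation of at least 40%, so every replicate reaches that level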;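 also: 0% = median of neutral control wells and 100% = median of IBMX positive control wells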
miR-122 sensor: blocks miR-122 activity in Huh7 sensor cells; Huh7 miR-122 Renilla luciferase sensor, 48 h; neutral wells = 0, positive control = 100; activation (reporter increase), % at 12.5 µM; actives 0.3% (n = 340,000); AID 602342;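 active = mean replicate activation score at least 90 and every replicate individually at or above 90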;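 also: higher luciferase means less miR-122 activity so hits act as miR-122 inhibitors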
DENV2 CPE: DENV2-induced cell death inhibition; DENV2-infected cells, cytopathic effect rescue, plate reader; CPE inhibition, % at 9.99 µM; actives 1.7% (n = 350,000); in the data active = CPE inhibition above about 20%, passing the limit was not always enough; tested in BHK-21 cells;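 also: 0% = median of neutral control wells and 100% = median of positive control wells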
Starred values were filed as active, the others as inactive; / = no result given; ! = not confirmed by another sample; [ ] = another dose, or the depositor's remark.

SMILES | CFTR F508del cor | E-selectin induc | ERAP1 HTS inh | INS-1E GSIS act | miR-122 sensor | DENV2 CPE
C#Cc1ccc([C@@H]2C=C(C(=O)N3CCCCCCC3)O[C@H](OCCCCO)C2)cc1 | 1 | / | 0 | / | / | 8
OC(c1ccc(Cl)c(Cl)c1)c1ncc(-c2ccccc2F)[nH]1 (stereo not drawn) | 3 | 0 | 0 | -25 | 104* | 0
COCCNC(=O)C1(C)CCN(C(=O)c2ccc3sccc3c2)C1 (stereo not drawn) | 6 | 0 | 1 | -11 | -5 | 54*
C[C@@H]1CN([C@H](C)CO)C(=O)c2cc(NS(=O)(=O)c3ccc(F)cc3)ccc2O[C@@H](C)CCCCO[C@H]1CN(C)Cc1ccncc1 | 0 | 0 | 1 | -16 | 3[16.7 µM] | 51*
Cc1ccc(C(O)c2ncc(-c3ccc4ccccc4c3)[nH]2)cc1 (stereo not drawn) | 0 | 1 | -4 | -34 | 3 | 76*
Cc1cc(C(C)(C)C)cc(S(=O)(=O)Nc2cccc(C(=O)O)c2)c1C | 1 | / | -26 | 10 | 29 | 3
CC(C)NC(=O)Nc1ccc2c(c1)CC(=O)N([C@H](C)CO)C[C@H](C)[C@H](CN(C)Cc1ccc(-c3ccccc3)cc1)O2 | 1 | / | -3 | 5 | -9[16.7 µM] | 28*
CN(c1ccccc1)c1nc(N)c([N+](=O)[O-])c(N2CCCC2)n1 | -1 | 2 | 4 | -11 | -1 | 14
CNC[C@@H]1Oc2cc(C#Cc3cccc(F)c3)ccc2S(=O)(=O)N([C@H](C)CO)C[C@H]1C | -2 | 0 | 0 | 2 | 2[16.7 µM] | -12
CCCN1CCN(C(=O)c2ccc(CS(=O)c3ccc(Cl)cc3)o2)CC1 (stereo not drawn) | 0 | 49* | -3 | 26 | 3 | -2
C[C@@H]1CN([C@H](C)CO)C(=O)c2cc(NS(=O)(=O)c3cccs3)ccc2O[C@@H](C)CCCCO[C@H]1CN(C)Cc1ccc2c(c1)OCO2 | 3 | 0 | / | -13 | -2[16.7 µM] | 55*
C[C@H]1CN([C@@H](C)CO)C(=O)Cc2cc(NC(=O)Nc3ccc(F)cc3)ccc2O[C@@H]1CN(C)S(=O)(=O)c1cccs1 | 1 | 0 | 2 | -6 | -2[16.7 µM] | -3
CC(C)(C)c1cc(N2CCOCC2)n2ncc(-c3ccccc3)c2n1 | 1 | 0 | 32* | -19 | -6 | -5
CN(C)CC(=O)Nc1ccc2c(c1)[C@@H]1C[C@@H](CC(=O)NC3CCCCC3)O[C@H](CO)[C@@H]1O2 | -2 | 0 | -2 | 15 | 1[16.7 µM] | 86*
N#C/C(=C\c1c(N2CCN(c3ccccc3)CC2)nc2ccccn2c1=O)C(N)=O | -2 | / | -46 | 11 | -2 | 2
O=C(C[C@@H]1C[C@H]2c3cc(NC(=O)C4CCC4)ccc3O[C@H]2[C@H](CO)O1)NCCN1CCCCC1 | -1 | -1 | 1 | 10 | 5[16.7 µM] | 26*
Cn1cnc(CCNC(=O)C[C@@H]2CC[C@@H]3[C@H](COC[C@H](O)CN3C(=O)C3CC3)O2)c1 | -2 | 0 | 2 | 7 | 1[16.7 µM] | 0
CCCNC(=O)N1CC2(C1)[C@H](c1ccccc1)[C@@H](CO)N2CC1CC1 | 1 | 0 | -1 | 3 | / | 4
COc1cc(CCCN2CCNC[C@@H]2c2ccccc2)cc(OC)c1OC | -1 | 0 | / | -6 | -1 | 70*
COc1ccc(Br)c(-c2nnc(CS(=O)(=O)c3ccccc3)o2)c1 | 1 | 0 | 2 | -4 | 20 | 9
C=CCc1ccc(OCCCNC2CCCC2)c(OC)c1 | 2 | 0 | 1 | 8 | -11 | 5
CCOc1ccc(NC(=O)CN(C)C(=O)Cn2cnc3c2c(=O)n(C)c(=O)n3C)cc1OCC | -3 | 0 | 30* | 19 | / | 10
CN1/C(=C\C=O)C(C)(C)c2ccccc21 | 0 | 3 | 2 | -51 | / | /
CCC(=O)N(CC)C[C@@H]1[C@@H](c2ccccc2)[C@H](CO)N1C(C)=O | -3 | 10 | -4 | 9 | -7[16.7 µM] | 20*
C[C@@H]1CN([C@@H](C)CO)C(=O)c2cc(NC(=O)Nc3ccc(F)cc3)ccc2O[C@@H](C)CCCCO[C@H]1CN(C)S(=O)(=O)c1cn(C)cn1 | 0 | 0 | 6 | 7 | 2[16.7 µM] | 0
SMILES | CFTR F508del cor | E-selectin induc | ERAP1 HTS inh | INS-1E GSIS act | miR-122 sensor | DENV2 CPE
Cc1ccc(S(=O)(=O)Nc2ccc3nc(N)sc3c2)cc1 | / | / | / | / | 268* | /
CC(C)CC#Cc1ccc([C@@H]2[C@@H](CO)N3C(=O)CN(C(=O)Nc4ccc(F)cc4)C[C@@H]23)cc1 | 2 | 0 | 1 | -13 | / | 2
C[C@@H]1CN([C@@H](C)CO)S(=O)(=O)c2ccc(C3=CCCC3)cc2O[C@@H]1CN(C)Cc1cccc(C(=O)O)c1 | 1 | 0 | -3 | 9 | 25[16.7 µM] | -8
N#C[C@H]1[C@@H](c2ccc(-c3cccc(F)c3)cc2)[C@H](CO)N1c1nc(-c2ccccc2)cs1 | -3 | 0 | -3 | 1 | / | -7
C[C@H](CO)N1C[C@H](C)[C@@H](CN(C)Cc2ccncc2)OCCCC[C@H](C)Oc2ccc(N(C)C)cc2C1=O | 0 | 0 | 3 | -1 | 0[16.7 µM] | 31*
COc1ccc(-c2nc(N)nc(C)c2-c2ccc(Cl)cc2)c(O)c1 | -3 | 59* | -3 | -11 | 2 | 0
CC(C)(C)c1ccc(CCC2OCC(C[N+]3(C)CCOCC3)O2)cc1 (stereo not drawn) | -1 | 0 | 104* | 3 | -4 | 2
CCC(=O)N1CC2(C1)[C@@H](c1ccc(-c3ccccc3C)cc1)[C@@H](CO)N2C(C)=O | -5 | 0 | -1 | -1 | / | -6
C[C@H]1CN([C@@H](C)CO)C(=O)Cc2cc(NC(=O)CCCCCC(=O)Nc3ccccc3N)ccc2O[C@@H]1CN(C)C(=O)Nc1ccc(C(F)(F)F)cc1 | -2 | / | / | -3 | -2[16.7 µM] | -2
Cc1noc(C)c1S(=O)(=O)Nc1ccc2c(c1)C(=O)N([C@@H](C)CO)C[C@H](C)[C@H](CN(C)Cc1ccc3c(c1)OCO3)OCCCC[C@H](C)O2 | -3 | 0 | 0 | -3 | 3[16.7 µM] | 46*
CCC(=O)N(CC)C[C@H]1[C@H](c2ccccc2)[C@@H](CO)N1C(C)=O | 0 | 0 | -1 | 8 | -21[16.7 µM] | -8
